Test results reported in ChEMBL document CHEMBL5335768, “Expanding the knowledge around antitubercular 5-(2-aminothiazol-4-yl)isoxazole-3-carboxamides: Hit-to-lead optimization and release of a novel antitubercular chemotype via scaffold derivatization” (Eur J Med Chem, 2023).
In brackets after ≈: the same amount, converted by molar mass. Activity calls are given as the source filed them. No cut-off for these calls is given here.

Tests used:
[1] = Cytotoxicity against human THP-1 cells assessed as reduction in cell viability measured after 72 hrs by MTT assay; format: toxicity, cell-based
Summary of the method: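 THP-1 monocytes were differentiated to macrophages with PMA 100 ng/mL for 72 h. They were then exposed to compounds at 1, 10, 50 and 100 μM for 72 h, each tested twice. MTT at 1 mg/mL in RPMI with 5% FBS was added for 2 h at 37 °C; formazan was dissolved in DMSO and read at 570 nm. Viability is given as % of control; IC50 from non-linear regression.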

[2] = tested on: Mycobacterium tuberculosis; test: Antitubercular activity against Mycobacterium tuberculosis H37Rv assessed as inhibition of bacterial growth incubated for 7 days by REMA method; format: functional
Mycobacterium marinum [3] = details: ATCC BAA-535, time 3.0 weeks
[4] = Half life in human liver microsomes at 1 uM preincubated with NADP+ for 5 mins prior to compound addition by HPLC-MRM-MS analysis; format: ADME, Microsome
Summary of the method: (§1)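 Pooled HLM at 1 mg/mL protein in 100 mM PBS pH 7.4 with an NADPH-regenerating mix: G6P 10 mM, NADP+ 2 mM, MgCl2 5 mM, G6PDH 1.5 U/mL (stock concentrations). Pre-incubated 5 min at 37 °C, then compound added to 1 μM final (1% DMSO).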

[5] = tested on: Mycobacteroides abscessus; test: Antitubercular activity against Mycobacterium abscessus Bamboo assessed as inhibition of bacterial growth upto 100 uM measured after 3 days by broth microdilution method; format: functional, organism-based; details: time 3.0 day
Summary of the method: (§2)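 Twofold serial dilutions inoculated at OD600 0.05; incubated at 37 °C, shaking at 110 rpm, for 3 days (M. abscessus Bamboo) or 4 days (M. avium 11). […] Clarithromycin positive control; data representative of two independent replicates.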

Mycobacterium avium = test: Antitubercular activity against Mycobacterium avium 11 assessed as inhibition of bacterial growth upto 100 uM measured after 4 days by broth microdilution method; format: functional, organism-based; details: time 4.0 day; summary of the method: as §2
[6] = Metabolic stability of the compound in human liver microsomes assessed as parent residual fraction at 1 uM preincubated with NADP+ for 5 mins prior to compound addition by HPCLC-MRM-MS analysis; format: ADME, Microsome; details: read-out: Stability; summary of the method: as §1
Mycobacterium marinum [7] = test: Antitubercular activity against Mycobacterium marinum ATCC BAA-535 assessed as inhibition of bacterial growth measured after 3 weeks by broth microdilution method; format: functional; details: ATCC BAA-535, 504 h
[8] = Mycobacterium tuberculosis, H37Rv, 168 h, time 7 day, read-out: MIC90

| SMILES | IC50 at 72 h [1] | MIC90 [2, 8] | also measured |
| --- | --- | --- | --- |
| Cc1ccc(Nc2nc(-c3cc(C(=O)Nc4ccccc4F)no3)cs2)cc1 | 33.9 µg/mL (≈ 85.9 µM) | 1 µg/mL (≈ 2.54 µM) |  |
| O=C(Nc1ccc(O)cc1)c1cc(C(=O)Nc2nc3ccccc3s2)on1 |  |  | MIC90 ([2]; time 7.0 day): inactive; MIC90 (Mycobacterium marinum [3]): inactive |
| Cc1ccc(Nc2nc(-c3cc(C(=O)NCc4cccs4)no3)cs2)cc1 |  | > 20 µg/mL |  |
| O=C(Nc1ccccc1)c1cc(-c2csc(Nc3cc(F)cc(F)c3)n2)on1 |  | > 20 µg/mL |  |
| Cc1ccc(Nc2nc(-c3cc(C(=O)Nc4ccc(O)cc4)no3)cs2)cc1O |  | 5 µg/mL (≈ 12.2 µM) | t1/2 [4]: 19 min |
| Cc1ccc(Nc2nc(-c3cc(C(=O)Nc4ncccc4C)no3)cs2)cc1 |  | > 20 µg/mL |  |
| Cc1ccc(Nc2nc(-c3cc(C(=O)Nc4ccccc4)no3)co2)cc1 | > 100 µg/mL | 1 µg/mL (≈ 2.77 µM) | Activity [5]: inactive; Activity (Mycobacterium avium): inactive |
| Cc1ccc2nc(NC(=O)c3cc(C(=O)Nc4ccc(O)cc4)no3)sc2c1 |  |  | MIC90 ([2]; time 7.0 day): inactive; MIC90 (Mycobacterium marinum [3]): inactive |
| O=C(Nc1ccccn1)c1cc(-c2csc(Nc3cc(Cl)cc(Cl)c3)n2)on1 |  | > 20 µg/mL |  |
| O=C(Nc1ccccn1)c1cc(-c2csc(Nc3cc(Cl)c(Cl)c(Cl)c3)n2)on1 |  | > 20 µg/mL | remaining at 1 µM [6]: 102% |
| Cc1ccc(Nc2nc(-c3cc(C(=O)Nc4ccccc4C)no3)cs2)cc1 | 63.7 µg/mL (≈ 163 µM) | 1 µg/mL (≈ 2.56 µM) | Activity [5]: inactive; Activity (Mycobacterium avium): inactive |
| Cc1ccc(Nc2nc(-c3cc(C(=O)Nc4cccc(F)c4)no3)cs2)cc1 |  | 2.5 µg/mL (≈ 6.34 µM) | Activity [5]: inactive; Activity (Mycobacterium avium): inactive |
| O=C(Nc1ccccc1)c1cc(-c2csc(Nc3cc(Cl)cc(Cl)c3)n2)on1 |  | > 20 µg/mL |  |
| Cc1ccc(Nc2nc(-c3cc(C(=O)Nc4ccsc4)no3)cs2)cc1 | > 100 µg/mL | 1 µg/mL (≈ 2.61 µM) | MIC90 (Mycobacterium marinum [7]): 1 µg/mL (≈ 2.61 µM) |
| Cc1ccc(Nc2nc(-c3cc(C(=O)Nc4ncc(C)s4)no3)cs2)cc1 |  | > 20 µg/mL |  |
| Cc1ccc(Nc2nc(-c3cc(C(=O)Nc4nccs4)no3)cs2)cc1 |  | > 40 µg/mL |  |
| CCOc1cccc(NC(=O)c2cc(-c3csc(Nc4ccc(C)cc4)n3)on2)c1 |  | > 20 µg/mL |  |
| Cc1ccc(Nc2nc(-c3cc(C(=O)Nc4ccc(C)cc4C)no3)cs2)cc1 |  | > 20 µg/mL |  |
| Cc1ccc(Nc2nc(-c3cc(C(=O)Nc4cccnc4)no3)cs2)cc1 |  | 10 µg/mL (≈ 26.5 µM) |  |

| SMILES | IC50 at 72 h [1] | MIC90 [2, 8] | also measured |
| --- | --- | --- | --- |
| CN[C@@H]1[C@H](O[C@H]2[C@H](O[C@H]3[C@H](O)[C@@H](O)[C@H](N=C(N)N)[C@@H](O)[C@@H]3N=C(N)N)O[C@@H](C)[C@]2(O)C=O)O[C@@H](CO)[C@H](O)[C@H]1O [STREPTOMYCIN] |  | 0.25 µg/mL (≈ 0.43 µM) |  |
| O=C(Nc1ccccc1)c1cc(-c2csc(Nc3cccc(O)c3)n2)on1 |  | 5 µg/mL (≈ 13.2 µM) | t1/2 [4]: 34 min |
| Cc1ccc(Nc2nc(-c3cc(C(=O)N4CCCC4)no3)cs2)cc1 | > 100 µg/mL | > 20 µg/mL |  |
| Cc1ccc(Nc2nc(-c3cc(C(=O)Nc4cc(C)cc(C)c4)no3)cs2)cc1 |  | > 20 µg/mL |  |
| Cc1ccc(Nc2nc(-c3cc(C(=O)Nc4cccc(C)c4)no3)cs2)cc1 | 10.7 µg/mL (≈ 27.4 µM) | 0.5 µg/mL (≈ 1.28 µM) | Activity [5]: inactive; Activity (Mycobacterium avium): inactive |
| Cc1ccc(Nc2nc(-c3cc(C(=O)Nc4ccccn4)no3)co2)cc1 | 70.9 µg/mL (≈ 196 µM) | 2.5 µg/mL (≈ 6.92 µM) |  |
| O=C(Nc1ccccc1)c1cc(-c2csc(Nc3ccc(Cl)cc3)n2)on1 | > 100 µg/mL | 1.25 µg/mL (≈ 3.15 µM) | MIC90 (Mycobacterium marinum [7]): 2 µg/mL (≈ 5.04 µM); t1/2 [4]: 59 min |
| Cc1ccc(Nc2nc(-c3cc(C(=O)Nc4ccccc4O)no3)cs2)cc1 | 53.1 µg/mL (≈ 135 µM) | 0.5 µg/mL (≈ 1.27 µM) |  |
| O=C(Nc1ccccc1)c1cc(-c2csc(Nc3ccc(CO)cc3)n2)on1 |  | > 20 µg/mL |  |
| Cc1cc(C)cc(Nc2nc(-c3cc(C(=O)Nc4ccccn4)no3)cs2)c1 |  | > 20 µg/mL |  |
| Cc1ccc(Nc2nc(-c3cc(C(=O)Nc4ccc(Cl)cc4)no3)cs2)cc1 |  | > 40 µg/mL |  |
| Cc1ccc(Nc2nc(-c3cc(C(=O)Nc4ccncc4)no3)cs2)cc1 | 29.9 µg/mL (≈ 79.2 µM) | 1 µg/mL (≈ 2.65 µM) | Activity [5]: inactive; Activity (Mycobacterium avium): inactive |
| COc1ccc2sc(NC(=O)c3cc(C(=O)Nc4cccc(C)c4)no3)nc2c1 |  |  | MIC90 ([2]; time 7.0 day): inactive; MIC90 (Mycobacterium marinum [3]): inactive |
| O=C(Nc1cccc(F)c1)c1cc(C(=O)Nc2nc3ccccc3s2)on1 |  |  | MIC90 ([2]; time 7.0 day): inactive; MIC90 (Mycobacterium marinum [3]): inactive |
| O=C(Nc1ccccn1)c1cc(-c2csc(Nc3cc(F)cc(F)c3)n2)on1 |  | > 20 µg/mL |  |
| Cc1cc(C)cc(Nc2nc(-c3cc(C(=O)Nc4ccccc4)no3)cs2)c1 | 70.9 µg/mL (≈ 182 µM) | 1 µg/mL (≈ 2.56 µM) | Activity [5]: inactive; Activity (Mycobacterium avium): inactive |
| NNC(=O)c1ccncc1 [ISONIAZID] |  |  | MIC90 ([2]; time 7 day): 0.025 µg/mL (≈ 0.182 µM) |
| CCOC(=O)c1cc(-c2cccc(Nc3ccc(C)cc3)n2)on1 | > 100 µg/mL | 1.25 µg/mL (≈ 3.87 µM) |  |
| Cc1ccc(Nc2nc(-c3cc(C(=O)Nc4ccccn4)no3)cs2)cc1O | > 100 µg/mL | 5 µg/mL (≈ 12.7 µM) | Activity [5]: inactive; Activity (Mycobacterium avium): inactive |

| SMILES | IC50 at 72 h [1] | MIC90 [2, 8] | also measured |
| --- | --- | --- | --- |
| Cc1ccc(Nc2nc(-c3cc(C(=O)Nc4cccc(C)n4)no3)cs2)cc1 | 66.8 µg/mL (≈ 171 µM) |  | MIC90 (Mycobacterium marinum [7]): 1 µg/mL (≈ 2.55 µM) |
| Cc1ccc(Nc2nc(-c3cc(C(=O)Nc4cccc(O)c4)no3)cs2)cc1 | 48.7 µg/mL (≈ 124 µM) | 0.5 µg/mL (≈ 1.27 µM) | Activity [5]: inactive; Activity (Mycobacterium avium): inactive |
| Cc1ccc(Nc2nc(-c3cc(C(=O)Nc4cccc(C(F)(F)F)c4)no3)cs2)cc1 |  | > 20 µg/mL |  |
| Cc1ccc(NC(=O)c2cc(-c3csc(Nc4ccc(C)cc4)n3)on2)cc1 | 47.5 µg/mL (≈ 122 µM) | 1 µg/mL (≈ 2.56 µM) |  |
| O=C(Nc1ccccn1)c1cc(-c2csc(Nc3ccc(CO)cc3)n2)on1 |  | > 20 µg/mL |  |
| Cc1ccc(Nc2nc(-c3cc(C(=O)Nc4ccccn4)no3)cs2)c(O)c1 |  | > 20 µg/mL |  |
| Cc1ccc(Nc2nc(-c3cc(C(=O)Nc4ccc(F)cc4)no3)cs2)cc1 | 46.8 µg/mL (≈ 119 µM) | 1 µg/mL (≈ 2.54 µM) | Activity [5]: inactive; Activity (Mycobacterium avium): inactive |
| Cc1ccc2nc(NC(=O)c3cc(C(=O)Nc4ccccn4)no3)sc2c1 |  |  | MIC90 ([2]; time 7.0 day): inactive; MIC90 (Mycobacterium marinum [3]): inactive |
| Cc1ccc(Nc2nc(-c3cc(C(=O)Nc4ccccc4)no3)cs2)cc1O | > 100 µg/mL | 2.5 µg/mL (≈ 6.37 µM) |  |
| Cc1cccc(NC(=O)c2cc(C(=O)Nc3nc4ccccc4s3)on2)c1 |  |  | MIC90 ([2]; time 7.0 day): inactive; MIC90 (Mycobacterium marinum [3]): inactive |
| Cc1ccc2nc(NC(=O)c3cc(C(=O)Nc4ccccc4)no3)sc2c1 |  |  | MIC90 ([2]; time 7.0 day): inactive; MIC90 (Mycobacterium marinum [3]): inactive |
| Cc1ccc(Nc2nc(-c3cc(C(=O)Nc4ccc(C)cc4Cl)no3)cs2)cc1 |  | > 20 µg/mL |  |
| O=C(Nc1ccccc1)c1cc(C(=O)Nc2nc3ccccc3s2)on1 |  |  | MIC90 ([2]; time 7.0 day): inactive; MIC90 (Mycobacterium marinum [3]): inactive |
| Cc1cccc(NC(=O)c2cc(C(=O)Nc3nc4ccc(C)cc4s3)on2)c1 |  |  | MIC90 ([2]; time 7.0 day): inactive; MIC90 (Mycobacterium marinum [3]): inactive |
| O=C(Nc1ccccn1)c1cc(C(=O)Nc2nc3ccccc3s2)on1 |  |  | MIC90 ([2]; time 7.0 day): inactive; MIC90 (Mycobacterium marinum [3]): inactive |
| O=C(Nc1cccc(O)c1)c1cc(C(=O)Nc2nc3ccccc3s2)on1 |  |  | MIC90 ([2]; time 7.0 day): inactive; MIC90 (Mycobacterium marinum [3]): inactive |
| Cc1ccc(Nc2nc(-c3cc(C(=O)Nc4ccnnc4)no3)cs2)cc1 |  | > 20 µg/mL |  |
| Cc1ccc(Nc2nc(-c3cc(C(=O)Nc4ccc(O)cc4)no3)cs2)cc1 | 79.1 µg/mL (≈ 202 µM) | 0.5 µg/mL (≈ 1.27 µM) | MIC90 (Mycobacterium marinum [7]): 1 µg/mL (≈ 2.55 µM); Activity [5]: inactive; Activity (Mycobacterium avium): inactive |
